Laboratory results published in ChEMBL document CHEMBL1125170, “A novel series of selective leukotriene antagonists: exploration and optimization of the acidic region in 1,6-disubstituted indoles and indazoles” (1990).
The source made the active and inactive calls. No cut-off for these calls is given here.

What was measured:
Cavia porcellus [1] = experiment: In vivo percent protection against aerosolized LTD4 induced dyspnea in guinea pig at 126 umol/kg po (60 minutes post oral dosing); 33/5; type: functional
Cavia porcellus [2] = species: Cavia porcellus; experiment: In vitro antagonism of 8 nM of peptidoleukotriene (LTE4) induced contraction of guinea pig tracheal spirals at 3.3 X E-7M concentration; type: functional, Trachea
Summary of the method: (§1)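 Guinea pig tracheal spirals held at 37 °C in modified Krebs' (mM: NaCl 119, KCl 4.6, CaCl2 1.8, MgCl2 0.5, NaHCO3 24.9, NaH2PO4 1.0, glucose 11.1) plus indomethacin 5 μM, resting tension 2 g, isometric recording. After reproducible 8 nM LTE4 responses, compound added for 10 min, then rechallenged. % inhibition is adjusted for the paired vehicle tissue. At least four spirals, paired t test.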

[3] = biological target: T1, Cysteinyl leukotriene receptor 1 (Cavia porcellus) (UniProt Q2NNR5); experiment: Dissociation constant KB = [antagonist]/(dose ratio -1).KB determined in guinea pig tracheal spirals with LTE4 as agonist; type: functional, tissue-based; conditions: Trachea
T1 sequence (whole entry): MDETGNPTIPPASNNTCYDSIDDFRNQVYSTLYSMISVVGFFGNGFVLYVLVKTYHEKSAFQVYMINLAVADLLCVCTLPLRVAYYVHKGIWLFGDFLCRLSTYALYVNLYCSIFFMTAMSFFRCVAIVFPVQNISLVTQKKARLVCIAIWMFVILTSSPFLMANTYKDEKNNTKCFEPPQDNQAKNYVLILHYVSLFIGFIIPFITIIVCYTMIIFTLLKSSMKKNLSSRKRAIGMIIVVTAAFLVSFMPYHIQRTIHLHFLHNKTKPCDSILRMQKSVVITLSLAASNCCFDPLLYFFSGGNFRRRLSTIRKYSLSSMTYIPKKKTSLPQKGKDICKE
Summary of the method: (§2)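 Isolated guinea pig tracheal strips in Krebs' buffer with indomethacin (5 μM), 37 °C, 95% O2/5% CO2, resting tension 2 g. Carbachol (30 μM) sets the maximum. Antagonist incubated 30 min, then cumulative LTE4 concentration–response curves in log increments, one curve per tissue. EC50 by linear regression, paired vehicle controls. KB = [antagonist]/(DR − 1) (Furchgott).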

Cavia porcellus [4] = species: Cavia porcellus; experiment: In vitro antagonism of 8 nM of peptidoleukotriene (LTE4) induced contraction of guinea pig tracheal spirals at 3 X E-7M concentration; type: functional, Trachea; summary of the method: as §1
Cavia porcellus [5] = species: Cavia porcellus; experiment: In vitro antagonism of 8 nM of peptidoleukotriene (LTE4) induced contraction of guinea pig tracheal spirals at 10 X E-7M concentration; type: functional, Trachea; summary of the method: as §1
Cavia porcellus [6] = species: Cavia porcellus; experiment: In vitro antagonism of 8 nM of peptidoleukotriene (LTE4) induced contraction of guinea pig tracheal spirals at 1 X E-7M concentration; type: functional, Trachea; summary of the method: as §1
Cavia porcellus [7] = species: Cavia porcellus; experiment: In vitro antagonism of 8 nM of peptidoleukotriene (LTE4) induced contraction of guinea pig tracheal spirals at 33 X E-7M concentration; type: functional, Trachea; summary of the method: as §1
Cavia porcellus [8] = experiment: In vivo percent protection against aerosolized LTD4 induced dyspnea in guinea pig at 100 umol/kg po (60 minutes post oral dosing); 23/6; type: functional
Cavia porcellus [9] = species: Cavia porcellus; experiment: Dissociation constant KB = [antagonist]/(dose ratio -1). KB determined in guinea pig tracheal spirals with LTE4 as agonist.; type: functional, Trachea; summary of the method: as §2
Cavia porcellus [10] = experiment: In vivo percent protection against aerosolized LTD4 induced dyspnea in guinea pig at 1 umol/kg po (180 minutes post oral dosing); 40/6; type: functional
Cavia porcellus [11] = species: Cavia porcellus; experiment: In vitro antagonism of 8 nM of peptidoleukotriene (LTE4) induced contraction of guinea pig tracheal spirals at 100 X E-7M concentration; Not active; type: functional; conditions: Trachea; summary of the method: as §1
Cavia porcellus [12] = experiment: In vivo percent protection against aerosolized LTD4 induced dyspnea in guinea pig at 113 umol/kg po (60 minutes post oral dosing); 14/4; type: functional
Cavia porcellus [13] = species: Cavia porcellus; experiment: In vitro antagonism of 8 nM of peptidoleukotriene (LTE4) induced contraction of guinea pig tracheal spirals at 0.033 X E-7M concentration; type: functional, Trachea; summary of the method: as §1
Cavia porcellus [14] = species: Cavia porcellus; experiment: In vitro antagonism of 8 nM of peptidoleukotriene (LTE4) induced contraction of guinea pig tracheal spirals at 0.1 X E-7M concentration; type: functional, Trachea; summary of the method: as §1
Cavia porcellus [15] = species: Cavia porcellus; experiment: In vitro antagonism of 8 nM of peptidoleukotriene (LTE4) induced contraction of guinea pig tracheal spirals at 100 X E-7M concentration; Not significant; type: functional, Trachea; summary of the method: as §1
Cavia porcellus [16] = experiment: In vivo percent protection against aerosolized LTD4 induced dyspnea in guinea pig at 30 umol/kg po (180 minutes post oral dosing); 43/7; type: functional
Cavia porcellus [17] = species: Cavia porcellus; experiment: In vitro antagonism of 8 nM of peptidoleukotriene (LTE4) induced contraction of guinea pig tracheal spirals at 0.01 X E-7M concentration; type: functional, Trachea; summary of the method: as §1
Cavia porcellus [18] = experiment: In vivo percent protection against aerosolized LTD4 induced dyspnea in guinea pig at 30 umol/kg po (180 minutes post oral dosing); 89/8; type: functional
Cavia porcellus [19] = experiment: In vivo percent protection against aerosolized LTD4 induced dyspnea in guinea pig at 10 umol/kg po (180 minutes post oral dosing); 37/8; type: functional
Cavia porcellus [20] = species: Cavia porcellus; experiment: In vitro antagonism of 8 nM of peptidoleukotriene (LTE4) induced contraction of guinea pig tracheal spirals at 0.001 X E-7M concentration; type: functional, Trachea; summary of the method: as §1
Cavia porcellus [21] = species: Cavia porcellus; experiment: In vitro antagonism of 8 nM of peptidoleukotriene (LTE4) induced contraction of guinea pig tracheal spirals at 0.33 X E-7M concentration; type: functional, Trachea; summary of the method: as §1
Cavia porcellus [22] = experiment: In vivo percent protection against aerosolized LTD4 induced dyspnea in guinea pig at 30 umol/kg po (60 minutes post oral dosing); 48/12; type: functional
Cavia porcellus [23] = experiment: In vivo percent protection against aerosolized LTD4 induced dyspnea in guinea pig at 30 umol/kg po (180 minutes post oral dosing); 67/11; type: functional

CCCCOC(=O)Nc1ccc2cnn(Cc3ccc(C(=O)O)cc3OC)c2c1 showed a Protection (Cavia porcellus [1]) of 33%, an Antagonism (Cavia porcellus [2]) of 56% and a pKB [3] of 6.7.

CCCCC(CC)C(=O)Nc1ccc2ccn(Cc3ccc(C(=O)NS(=O)(=O)CCCC)cc3OC)c2c1 (stereo unspecified) showed an Antagonism (Cavia porcellus [4]) of 63% and an Antagonism (Cavia porcellus [5]) of 100%.

COc1cc(C(=O)O)ccc1Cn1ccc2ccc(NC(=O)OC3CCCC3)cc21 was tested, and the Antagonism (Cavia porcellus [6]) was 61%, the Antagonism (Cavia porcellus [7]) was 100% and the Protection (Cavia porcellus [8]) was 23%. For the same compound, the pKB [3] was 7.8.

Compound COc1cc(C(=O)NS(=O)(=O)c2ccccc2C)ccc1Cn1ccc2ccc(NC(=O)CC3CCCC3)cc21 has a pKB (Cavia porcellus [9]) of 9.9 and a Protection (Cavia porcellus [10]) of 40%.

For COc1cc(CNS(=O)(=O)c2ccccc2)ccc1Cn1ccc2ccc(NC(=O)OC3CCCC3)cc21, the Antagonism (Cavia porcellus [11]) was “inactive”.

CCC(C(=O)Nc1ccc2cnn(Cc3ccc(C(=O)O)cc3OC)c2c1)c1ccccc1 (stereo unspecified) gave a Protection (Cavia porcellus [12]) of 14%, an Antagonism (Cavia porcellus [2]) of 30% and a pKB [3] of 7.1.

In the case of CCCCOC(=O)Nc1ccc2cnn(Cc3ccc(C(=O)NS(=O)(=O)c4ccccc4)cc3OC)c2c1, the Antagonism (Cavia porcellus [13]) is reported as 77%, the pKB (Cavia porcellus [9]) is reported as 9.2 and the Antagonism (Cavia porcellus [14]) is reported as 100%.

For CCCCC(CC)C(=O)Nc1ccc2ccn(Cc3ccc(C(=O)O)cc3OCCCc3ccccc3)c2c1 (stereo unspecified), the Antagonism (Cavia porcellus [15]) was 18%.

Compound COc1cc(C(=O)NS(=O)(=O)c2ccccc2)ccc1Cn1ccc2ccc(NC(=O)CC3CCCC3)cc21 has a Protection (Cavia porcellus [16]) of 43%, an Antagonism (Cavia porcellus [17]) of 50% and an Antagonism (Cavia porcellus [13]) of 92%. The pKB [3] was 9.6.

COc1cc(C(=O)NS(=O)(=O)c2ccccc2)ccc1Cn1ncc2ccc(NC(=O)OC3CCCC3)cc21 [ICI-198615] showed a Protection (Cavia porcellus [18]) of 89%, an Antagonism (Cavia porcellus [17]) of 69% and an Antagonism (Cavia porcellus [13]) of 100%. The Protection (Cavia porcellus [19]) was 37% and the pKB [3] was 10.3.

COc1cc(C(=O)NS(=O)(=O)c2ccccc2)ccc1Cn1ncc2ccc(NC(=O)CC3CCCC3)cc21 gave an Antagonism (Cavia porcellus [17]) of 100%, an Antagonism (Cavia porcellus [20]) of 23% and a pKB (Cavia porcellus [9]) of 10.5.

For COc1cc(C(=O)NS(=O)(=O)c2ccccc2)ccc1Cn1ccc2ccc(NC(=O)OC3CCCC3)cc21, the Antagonism (Cavia porcellus [21]) was 100%, the Antagonism (Cavia porcellus [13]) was 61% and the Protection (Cavia porcellus [22]) was 48%. It also gave a pKB [3] of 9.5 and a Protection (Cavia porcellus [23]) of 67%.
